Structures are written as SMILES. Converted amounts (≈) assume the structure as drawn. A value given as a limit tells only on which side of the number the result lay.

Holding throughout (assay type): functional
The test system of one test is Trichophyton benhamiae. The experiment in a line: Minimum inhibitory concentration against Trichophyton asteroides. Put shortly:
(§1)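 Broth microdilution in Sabouraud's glucose broth. Final inocula 1×10^5 cells/mL for the yeast (C. albicans) and 1×10^5 conidia/mL for the mold (A. fumigatus) and the dermatophyte (T. asteroides). MIC read as the fungistatic end point. Lowest value of duplicated experiments.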

Test [1] has as its system Candida albicans. The test is described as follows: Minimum inhibitory concentration (MIC) against Candida albicans. Put shortly: as §1
A further test concerns Aspergillus fumigatus. The test is described as follows: Minimum inhibitory concentration (MIC) against Aspergillus fumigatus. The procedure, abridged: as §1
Test [2] concerns Candida albicans. The experiment in a line: Inhibition of pseudomycelium formation of Candida albicans. The note with it: read-out: MEC. The procedure, abridged:
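C. albicans KE-2 (clinical isolate), final inoculum 1×10^6 yeast cells/mL in EMEM with 20% calf serum. Compounds serially diluted by the microtiter dilution system used for MICs. After incubation, wells Giemsa-stained (5% in phosphate buffer) and examined microscopically. MEC (μg/mL) = lowest concentration preventing typical pseudomycelium formation. Lowest value of duplicated experiments.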

Turning to `C/C=C(\c1cc(Cl)ccc1OCCC)n1ccnc1`, the MIC was found to be 0.1 µg/mL (≈ 0.361 µM) with Trichophyton benhamiae, 25 µg/mL (≈ 90.3 µM) against Candida albicans [1] and 1.6 µg/mL (≈ 5.78 µM) with Aspergillus fumigatus. In the test on Candida albicans [2], the minimal effective concentration was found to be 0.63 µg/mL.

For the molecule `CC(C)COc1ccccc1/C(=C\CN(C)C)n1ccnc1`, the MIC in the test with Trichophyton benhamiae is 6.3 µg/mL (≈ 21 µM); in the test on Candida albicans [1], more than 100 µg/mL; in the test with Aspergillus fumigatus, more than 100 µg/mL. In addition, in the test on Candida albicans [2], the minimal effective concentration amounted to 0.16 µg/mL.

As to `CCCCOc1ccccc1C(=C(C)C)n1ccnc1`, the figures for the MIC against Trichophyton benhamiae, against Candida albicans [1] and in the test with Aspergillus fumigatus were 0.1 µg/mL (≈ 0.37 µM), 50 µg/mL (≈ 185 µM) and 1.6 µg/mL (≈ 5.92 µM), respectively. For the same molecule, the minimal effective concentration with Candida albicans [2] turned out to be 0.31 µg/mL.

As to `C/C(CN(C)C)=C(\c1ccccc1OCC(C)C)n1ccnc1`, the MIC against Trichophyton benhamiae was 0.8 µg/mL (≈ 2.55 µM); in the test with Candida albicans [1], more than 100 µg/mL; with Aspergillus fumigatus, more than 100 µg/mL. The minimal effective concentration with Candida albicans [2] amounted to 0.63 µg/mL.

For `C=C(c1ccccc1OCCc1ccccc1)n1ccnc1`, the MIC worked out at 0.1 µg/mL (≈ 0.344 µM) with Trichophyton benhamiae, 12.5 µg/mL (≈ 43 µM) against Candida albicans [1] and 0.4 µg/mL (≈ 1.38 µM) against Aspergillus fumigatus. Further, in the test on Candida albicans [2], the minimal effective concentration is 1.25 µg/mL.

Regarding `CC(C)COc1ccccc1/C(=C/CN(C)c1ccccc1)n1ccnc1`, the results for the MIC with Trichophyton benhamiae, against Candida albicans [1] and against Aspergillus fumigatus were 0.1 µg/mL (≈ 0.277 µM), 12.5 µg/mL (≈ 34.6 µM) and 6.3 µg/mL (≈ 17.4 µM), respectively. In addition, the minimal effective concentration in the test on Candida albicans [2] worked out at 5 µg/mL.

In the case of `C/C=C(/c1cc(Cl)ccc1OCCC)n1ccnc1`, the MIC in the test on Trichophyton benhamiae is 0.1 µg/mL (≈ 0.361 µM); with Candida albicans [1] it was 25 µg/mL (≈ 90.3 µM); in the test on Aspergillus fumigatus, 6.3 µg/mL (≈ 22.8 µM). In addition, the minimal effective concentration in the test with Candida albicans [2] worked out at 0.63 µg/mL.

Turning to `CC(C)=C(c1ccccc1OCC(C)(C)C)n1ccnc1`, the MIC with Trichophyton benhamiae stood at 0.1 µg/mL (≈ 0.352 µM); in the test on Candida albicans [1] it was 25 µg/mL (≈ 87.9 µM); in the test with Aspergillus fumigatus, 6.3 µg/mL (≈ 22.2 µM). The minimal effective concentration in the test with Candida albicans [2] came to 0.31 µg/mL.

Take `CCCOc1ccc(Cl)cc1C(=C(C)C)n1ccnc1`: the figures for the MIC in the test with Trichophyton benhamiae, with Candida albicans [1] and against Aspergillus fumigatus were 0.2 µg/mL (≈ 0.688 µM), 25 µg/mL (≈ 86 µM) and 6.3 µg/mL (≈ 21.7 µM), respectively. Further, the minimal effective concentration in the test with Candida albicans [2] stood at 0.31 µg/mL.

As for `CCC(CC)=C(c1cc(Cl)ccc1OC)n1cncn1`, the MIC was determined as 0.8 µg/mL (≈ 2.74 µM) against Trichophyton benhamiae, 100 µg/mL (≈ 343 µM) against Candida albicans [1] and 100 µg/mL (≈ 343 µM) with Aspergillus fumigatus. Also, the minimal effective concentration with Candida albicans [2] is 1.25 µg/mL.

Regarding `CCCOc1ccccc1C(=C(C)C)n1ccnc1`, the minimum inhibitory concentration (MIC) worked out at 0.2 µg/mL (≈ 0.78 µM) in the test on Trichophyton benhamiae, 12.5 µg/mL (≈ 48.8 µM) in the test on Candida albicans [1] and 0.8 µg/mL (≈ 3.12 µM) in the test with Aspergillus fumigatus. Besides, in the test with Candida albicans [2], the minimal effective concentration amounted to 0.31 µg/mL.

In the case of `C=C(c1ccc(Cl)cc1)n1ccnc1`, the MIC against Trichophyton benhamiae turned out to be 25 µg/mL (≈ 122 µM); against Candida albicans [1], 100 µg/mL (≈ 489 µM); in the test on Aspergillus fumigatus, 100 µg/mL (≈ 489 µM). In addition, the minimal effective concentration with Candida albicans [2] was more than 20 µg/mL.

Take `C=C(c1ccccc1)n1ccnc1`: the results for the MIC against Trichophyton benhamiae, with Candida albicans [1] and in the test on Aspergillus fumigatus were 100 µg/mL (≈ 587 µM), more than 100 µg/mL and more than 100 µg/mL, respectively. Also, the minimal effective concentration in the test with Candida albicans [2] is more than 20 µg/mL.

`C=C(c1ccccc1OCCC(C)C)n1ccnc1`: the figures for the MIC against Trichophyton benhamiae, with Candida albicans [1] and with Aspergillus fumigatus were 0.1 µg/mL (≈ 0.39 µM), 25 µg/mL (≈ 97.5 µM) and 0.4 µg/mL (≈ 1.56 µM), respectively. In addition, the minimal effective concentration in the test with Candida albicans [2] is 0.63 µg/mL.

Regarding `C=C(c1cc(Cl)ccc1OCC(C)C)n1ccnc1`, the MIC against Trichophyton benhamiae was found to be 0.1 µg/mL (≈ 0.361 µM); in the test with Candida albicans [1] it was 50 µg/mL (≈ 181 µM); against Aspergillus fumigatus, 0.8 µg/mL (≈ 2.89 µM). Also, in the test on Candida albicans [2], the minimal effective concentration was 1.25 µg/mL.

Take `COc1ccc(Cl)cc1/C(=C/c1ccccc1)n1ccnc1`: the MIC was 6.2 µg/mL (≈ 19.9 µM) with Trichophyton benhamiae, 12.5 µg/mL (≈ 40.2 µM) against Candida albicans [1] and 25 µg/mL (≈ 80.4 µM) against Aspergillus fumigatus. In addition, in the test with Candida albicans [2], the minimal effective concentration was more than 20 µg/mL.

On to `CCC(CC)=C(c1cc(Cl)ccc1OCCC(C)C)n1cncn1`, for which the minimum inhibitory concentration (MIC) in the test with Trichophyton benhamiae is 0.8 µg/mL (≈ 2.3 µM); in the test on Candida albicans [1], more than 100 µg/mL; in the test with Aspergillus fumigatus it was more than 100 µg/mL. The minimal effective concentration with Candida albicans [2] was determined as 1.25 µg/mL.

With `CC(C)COc1ccc(Cl)cc1/C(=C\CN(C)C)n1ccnc1`, the MIC is 0.8 µg/mL (≈ 2.4 µM) against Trichophyton benhamiae, more than 100 µg/mL in the test on Candida albicans [1] and more than 100 µg/mL in the test with Aspergillus fumigatus. Besides, the minimal effective concentration with Candida albicans [2] turned out to be 2.5 µg/mL.

Take `C=C(c1cccc(OCc2ccc(Cl)cc2)c1)n1ccnc1`: the values for the MIC against Trichophyton benhamiae, in the test on Candida albicans [1] and in the test with Aspergillus fumigatus were 1.6 µg/mL (≈ 5.15 µM), 50 µg/mL (≈ 161 µM) and 12.5 µg/mL (≈ 40.2 µM), respectively. In addition, the minimal effective concentration in the test with Candida albicans [2] worked out at 5 µg/mL.

The values are drawn from ChEMBL document CHEMBL1123801, “Synthesis and antifungal activity of new 1-vinylimidazoles” (1987).
